Results taken from ChEMBL document CHEMBL3877332, “Synthesis, Biological Evaluation, and Autophagy Mechanism of 12N-Substituted Sophoridinamines as Novel Anticancer Agents” (ACS Med Chem Lett, 2017).
Values belong to the compound of their own block, whether it stands above or below them. Activity calls are given as the source filed them. No cut-off for these calls is given here.

Legend:
[1] = Antiproliferative activity against human HepG2 cells assessed as reduction in cell viability by MTT assay; format: functional, cell-based
[2] = Antiproliferative activity against human HMLE cells assessed as reduction in cell viability by MTT assay; format: functional, cell-based
[3] = Antiproliferative activity against human K562 cells assessed as reduction in cell viability by MTT assay; format: functional, cell-based
[4] = MRT in Sprague-Dawley rat at 25 mg/kg, po measured up to 24 hrs; format: ADME, organism-based; conditions: in vivo
Method in brief: (§1)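 Adult male Sprague-Dawley rats were given a single oral dose of 25 mg/kg. Nine blood samples (0.3 mL) were taken over 24 h. n = 3.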

[5] = AUCt in Sprague-Dawley rat at 25 mg/kg, po measured up to 24 hrs; format: ADME, organism-based; set-up: time < 24 hr, dose 25 mg/kg, route oral; conditions: in vivo; method in brief: as §1
[6] = AUC (0 to infinity) in Sprague-Dawley rat at 25 mg/kg, po measured up to 24 hrs; format: ADME, organism-based; set-up: dose 25 mg/kg, route oral, time infinity; conditions: in vivo; method in brief: as §1
[7] = Cmax in Sprague-Dawley rat at 25 mg/kg, po measured up to 24 hrs; format: ADME, organism-based; set-up: dose 25 mg/kg, route oral; conditions: in vivo; method in brief: as §1
[8] = Half life in Sprague-Dawley rat at 25 mg/kg, po measured up to 24 hrs; format: ADME, organism-based; conditions: in vivo; method in brief: as §1
[9] = Tmax in Sprague-Dawley rat at 25 mg/kg, po measured up to 24 hrs; format: ADME, organism-based; conditions: in vivo; method in brief: as §1
HepG2 [10] = assay: Reduction in lysosomal acidification in human HepG2 cells at 50 uM after 6 hrs by DAPI/lyso tracker red-double staining based confocal microscopic analysis relative to control; format: functional, cell-based
Method in brief: (§2)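 HepG2 cells were incubated at 5 μM (test agent) or 50 μM (chloroquine) for 6 h, then stained with LysoTracker Red. Nuclei were stained with DAPI and cells imaged by confocal microscopy (×63). LysoTracker Red signal was quantified per cell against untreated control.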

[11] = Cytotoxicity against human HepG2 cells assessed as reduction in cell viability at 50 uM by MTT assay; format: functional
Method in brief: (§3)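 HepG2 cells were exposed to test agent at 5 μM or chloroquine at 50 μM for the indicated times. Viability was measured by MTT assay.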

[12] = Cytotoxicity against human HepG2 cells assessed as reduction in cell viability at 5 uM by MTT assay; format: functional; method in brief: as §3
HepG2 [13] = assay: Blockade of autophagic flux in human HepG2 cells assessed as increase in LC3-2 level at 5 uM after 8 hrs in presence of rapamycin by Western blot analysis; format: functional, cell-based
Method in brief: (§4)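 A549 and HepG2 cells were pretreated with chloroquine (10 μM) or rapamycin (200 nM) for 2 h. Compound was then added at 5 μM for 8 h. LC3 turnover (LC3-II) was detected by Western blot.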

A549 [14] = assay: Blockade of autophagic flux in human A549 cells assessed as increase in LC3-2 level at 5 uM after 8 hrs in presence of rapamycin by Western blot analysis; format: functional, cell-based; method in brief: as §4
A549 [15] = assay: Blockade of autophagic flux in human A549 cells assessed as increase in LC3-2 level at 5 uM after 8 hrs in presence of chloroquine by Western blot analysis; format: functional, cell-based; method in brief: as §4
HepG2 [16] = assay: Blockade of autophagic flux in human HepG2 cells transfected with mCherry-EGFP-LC3 assessed as punctate dot formation at 5 uM after 6 hrs by DAPI staining-based confocal microscopic analysis; format: functional, cell-based
Method in brief: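 HepG2 cells were transfected with an mCherry-EGFP-LC3 tandem plasmid and treated at 5 μM for 6 h (CQ 50 μM alongside). Imaging was by confocal microscopy with DAPI-stained nuclei. GFP/mCherry double-positive and mCherry single-positive puncta per cell were counted in ≥100 cells per count. Data are the mean of three independent experiments ± SD.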

A549 [17] = assay: Induction of autophagosome accumulation in human A549 cells transfected with EGFP-LC3 assessed as punctate dot formation at 5 uM after 6 hrs by fluorescent microscopic analysis relative to control; format: functional, cell-based
HepG2 [18] = assay: Blockade of autophagic flux in human HepG2 cells assessed as increase in LC3-2 level at 5 uM after 8 hrs in presence of chloroquine by Western blot analysis; format: functional, cell-based; method in brief: as §4
HepG2 [19] = assay: Induction of autophagosome accumulation in human HepG2 cells transfected with EGFP-LC3 assessed as punctate dot formation at 5 uM after 6 hrs by fluorescent microscopic analysis relative to control; format: functional, cell-based
Method in brief: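 HepG2 cells were transfected with an EGFP-LC3 plasmid, then exposed 24 h later to 5 μM or left untreated for 6 h. Cells were imaged by fluorescence microscopy, and EGFP-LC3 puncta per cell were counted in at least 100 cells per group.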

HepG2 [20] = assay: Reduction in lysosomal acidification in human HepG2 cells at 5 uM after 6 hrs by DAPI/lyso tracker red-double staining based confocal microscopic analysis relative to control; format: functional, cell-based; method in brief: as §2

Compound: O=S(=O)(c1ccc(Cl)cc1)N1C[C@H]2CCCN3CCC[C@@H]([C@H]23)[C@H]1CCCCO
IC50 [1]: 28.8 µM

Compound: COC(=O)CCC[C@@H]1[C@H]2CCCN3CCC[C@H](CN1C(=O)C(C)(C)C)[C@@H]23
IC50 [1]: > 50 µM

Compound: CC[C@@]1(O)C(=O)OCc2c1cc1n(c2=O)Cc2cc3c(CN(C)C)c(O)ccc3nc2-1 [TOPOTECAN]
IC50 [2]: 0.75 µM | IC50 [3]: 1.15 µM

Compound: COC(=O)CCC[C@@H]1[C@H]2CCCN3CCC[C@H](CN1C(=O)N(CCCl)N=O)[C@@H]23
IC50 [1]: 38.3 µM

Compound: Clc1ccc(CN2C[C@H]3CCCN4CCC[C@@H]([C@H]34)[C@H]2CCCCNc2cccc3c2OCO3)cc1
IC50 [1]: 10.6 µM

Compound: O=S(=O)(c1ccc(Cl)cc1)N1C[C@H]2CCCN3CCC[C@@H]([C@H]23)[C@H]1CCCCNCc1cccc2c1OCO2
IC50 [1]: 3.8 µM

Compound: COC(=O)CCC[C@@H]1[C@H]2CCCN3CCC[C@H](CN1S(=O)(=O)c1ccc(Cl)cc1)[C@@H]23
IC50 [1]: 15.8 µM

Compound: O=C(c1ccc(Cl)cc1)N1C[C@H]2CCCN3CCC[C@@H]([C@H]23)[C@H]1CCCCO
IC50 [1]: > 50 µM

Compound: COC(=O)CCC[C@@H]1[C@H]2CCCN3CCC[C@H](CN1C(=O)c1ccc(Cl)cc1)[C@@H]23
IC50 [1]: > 50 µM

Compound: COC(=O)CCC[C@@H]1[C@H]2CCCN3CCC[C@H](CN1C(=O)NCCCl)[C@@H]23
IC50 [1]: > 50 µM

Compound: CC(C)(C)C(=O)N1C[C@H]2CCCN3CCC[C@@H]([C@H]23)[C@H]1CCCCO
IC50 [1]: > 50 µM

Compound: O=C(c1ccc(Cl)cc1)N1C[C@H]2CCCN3CCC[C@@H]([C@H]23)[C@H]1CCCCNCCc1cccc2c1OCO2
IC50 [1]: > 20 µM

MRT [4]: 9.1 h | AUC(0-t) at 24 h [5]: 5.7 µM·h | AUC(0-inf) [6]: 6.8 µM·h | Cmax [7]: 2700 nM | half-life [8]: 11.2 h | Tmax [9]: 1.2 h
Compound: Clc1ccc(CN2C[C@H]3CCCN4CCC[C@@H]([C@H]34)[C@H]2CCCCNCc2cccc3c2OCO3)cc1
IC50 [2]: 0.64 µM | IC50 [1]: 2.6 µM | IC50 [3]: 1.14 µM

MRT [4]: 10.8 h | AUC(0-t) at 24 h [5]: 6.1 µM·h | AUC(0-inf) [6]: 11.7 µM·h | Cmax [7]: 2900 nM | half-life [8]: 21.9 h | Tmax [9]: 1.8 h
Compound: Clc1ccc(CN2C[C@H]3CCCN4CCC[C@@H]([C@H]34)[C@H]2CCCCNCCc2cccc3c2OCO3)cc1
IC50 [2]: 0.68 µM | IC50 [1]: 2.6 µM | IC50 [3]: 1.09 µM

Compound: OCCCC[C@@H]1[C@H]2CCCN3CCC[C@H](CN1Cc1ccc(Cl)cc1)[C@@H]23
IC50 [1]: 9.3 µM

Compound: CCN(CC)CCCC(C)Nc1ccnc2cc(Cl)ccc12 (configuration not stated) [CHLOROQUINE]
Activity (HepG2 [10]): Active | Activity [11]: 50%

Compound: COc1cc(CNCCCC[C@@H]2[C@H]3CCCN4CCC[C@H](CN2C(=O)c2ccc(Cl)cc2)[C@@H]34)cc(OC)c1OC
IC50 [1]: > 20 µM

Compound: COc1cc(NCCCC[C@@H]2[C@H]3CCCN4CCC[C@H](CN2Cc2ccc(Cl)cc2)[C@@H]34)cc(OC)c1OC
IC50 [1]: 6.4 µM

Compound: O=C(c1ccc(Cl)cc1)N1C[C@H]2CCCN3CCC[C@@H]([C@H]23)[C@H]1CCCCNCc1cccc2c1OCO2
IC50 [1]: 16.5 µM

Compound: COc1cc(NCCCC[C@@H]2[C@H]3CCCN4CCC[C@H](CN2S(=O)(=O)c2ccc(Cl)cc2)[C@@H]34)cc(OC)c1OC
IC50 [1]: 7.9 µM

MRT [4]: 11.6 h | AUC(0-t) at 24 h [5]: 10.8 µM·h | AUC(0-inf) [6]: 13.3 µM·h | Cmax [7]: 4900 nM | half-life [8]: 13 h | Tmax [9]: 1.6 h
Compound: COc1cc(CNCCCC[C@@H]2[C@H]3CCCN4CCC[C@H](CN2Cc2ccc(Cl)cc2)[C@@H]34)cc(OC)c1OC
Activity [12]: 50% | Activity (HepG2 [13]): Active | IC50 [2]: 0.55 µM | Activity (A549 [14]): Active | IC50 [1]: 1.7 µM | Activity (A549 [15]): Active | Activity (HepG2 [16]): Active | IC50 [3]: 1.03 µM | Activity (A549 [17]): Active | Activity (HepG2 [18]): Active | Activity (HepG2 [19]): Active | Activity (HepG2 [20]): Active

Compound: O=S(=O)(c1ccc(Cl)cc1)N1C[C@H]2CCCN3CCC[C@@H]([C@H]23)[C@H]1CCCCNCCc1cccc2c1OCO2
IC50 [1]: 5.5 µM
